# Test results: PMC11843577 (RSC Medicinal Chemistry, 2025)
# What was measured:
# TDP1 in HCT116 cell line = TDP1 in HCT116 cell line (Homo sapiens, UniProt Q9NUW8); assay: Western blot for TDP1 degradation; format: cell-based; conditions: 5h 10 μM within 6 h, 5h 0.1-100 μM and 5i 10, 100 μM within 24 h
# U2OS cell line = assay: Synergy assay with camptothecin; format: cell-based, human; conditions: compound at 10 μM, 72 h cell viability
# Procedure, shortened: (§1)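 HCT116 colon or U2OS osteosarcoma cells were seeded at 2 × 10³ cells per well and cultured for 72 h in medium containing the test compound together with camptothecin. Viability was read by CellTiter-Glo luminescence, and synergy was judged from these viability data.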
# HCT116 cell line = assay: Synergy assay with camptothecin; format: cell-based, human; conditions: HCT116, compound at 10 μM, 72 h cell viability
# Procedure, shortened: as §1
# full-length TDP1 = full-length TDP1 (Homo sapiens, UniProt Q9NUW8); assay: TDP1 gel-based fluorescence assay in vitro; format: biochemical
# full-length TDP2 = target: T1, full-length TDP2 (Homo sapiens, UniProt O95551); assay: TDP2 gel-based fluorescence assay in vitro; format: biochemical; conditions: ratio of IC50 values of TDP2 vs. TDP1
# T1 sequence (O95551 1-362): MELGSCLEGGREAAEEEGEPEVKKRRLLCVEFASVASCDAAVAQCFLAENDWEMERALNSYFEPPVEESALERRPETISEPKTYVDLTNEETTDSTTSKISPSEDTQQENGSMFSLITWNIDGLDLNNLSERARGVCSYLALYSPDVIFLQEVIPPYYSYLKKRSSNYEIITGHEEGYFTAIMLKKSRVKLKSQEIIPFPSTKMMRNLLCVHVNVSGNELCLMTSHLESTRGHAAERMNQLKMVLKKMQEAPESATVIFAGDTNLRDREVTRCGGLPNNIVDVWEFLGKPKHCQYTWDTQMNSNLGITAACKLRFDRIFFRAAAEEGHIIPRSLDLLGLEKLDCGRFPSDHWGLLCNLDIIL
# full-length TDP1, sequence (Q9NUW8 whole entry): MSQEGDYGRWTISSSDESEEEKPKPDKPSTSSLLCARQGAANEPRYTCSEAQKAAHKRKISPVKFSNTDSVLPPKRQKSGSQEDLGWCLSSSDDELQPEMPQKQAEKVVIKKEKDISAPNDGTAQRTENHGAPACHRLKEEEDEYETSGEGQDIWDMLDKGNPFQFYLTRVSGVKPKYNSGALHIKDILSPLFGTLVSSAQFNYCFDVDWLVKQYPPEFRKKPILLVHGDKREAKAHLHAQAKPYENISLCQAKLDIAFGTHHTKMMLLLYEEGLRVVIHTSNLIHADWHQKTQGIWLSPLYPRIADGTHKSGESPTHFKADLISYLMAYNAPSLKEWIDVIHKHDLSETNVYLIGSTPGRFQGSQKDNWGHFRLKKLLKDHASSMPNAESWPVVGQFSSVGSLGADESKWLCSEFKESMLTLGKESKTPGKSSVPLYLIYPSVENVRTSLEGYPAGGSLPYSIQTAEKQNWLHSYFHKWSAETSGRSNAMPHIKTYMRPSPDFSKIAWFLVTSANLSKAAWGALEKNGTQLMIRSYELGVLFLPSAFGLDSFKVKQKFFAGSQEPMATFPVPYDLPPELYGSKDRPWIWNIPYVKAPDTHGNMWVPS
# TDP1 in HCT116 cell line, sequence (Q9NUW8 whole entry): as above
SMILES,TDP1 IC50 (full-length TDP1),also measured
"O=C1CCC(N2C(=O)c3cccc(NCc4cn(Cc5ccc(-c6nc7cc(-c8ccccc8)ccn7c6Nc6ccc(C(=O)O)cc6)cc5)nn4)c3C2=O)C(=O)N1 (stereo not shown) [Compound 5h, 4-((2-(4-((4-(((2-(2,6-Dioxopiperidin-3-yl)-1,3-dioxoisoindolin-4-yl)amino)methyl)-1H-1,2,3-triazol-1-yl)methyl)phenyl)-7-phenylimidazo[1,2-a]pyridin-3-yl)amino)benzoic acid]",–,TDP1 degradation compared with GAPDH (TDP1 in HCT116 cell line): unable to observe degradation effects; Synergy in combination with TOP1 inhibitor camptothecin (CPT) (U2OS cell line): failed to show synergy; Synergy in combination with TOP1 inhibitor camptothecin (CPT) (HCT116 cell line): failed to show synergy
"Cc1ncsc1-c1ccc(CNC(=O)[C@@H]2C[C@@H](O)CN2C(=O)[C@@H](NC(=O)COCCOCCOCCn2cc(COc3ccc(-c4nc5cc(-c6ccccc6)ccn5c4Nc4ccc(C(=O)O)cc4)cc3)nn2)C(C)(C)C)cc1 [Compound 5b, 4-((2-(4-((1-((S)-13-((2S,4R)-4-Hydroxy-2-((4-(4-methylthiazol-5-yl)benzyl)carbamoyl)pyrrolidine-1-carbonyl)-14,14-dimethyl-11-oxo-3,6,9-trioxa-12-azapentadecyl)-1H-1,2,3-triazol-4-yl)methoxy)phenyl)-7-phenylimidazo[1,2-a]pyridin-3-yl)amino)benzoic acid]",failed to exhibit TDP1 inhibitory potency within the range tested,–
"O=C(COc1cccc2c1C(=O)N(C1CCC(=O)NC1=O)C2=O)NCCCCn1cc(COc2ccc(-c3nc4ccccn4c3Nc3ccc(C(=O)O)cc3)cc2)nn1 (stereo not shown) [Compound 5e, 4-((2-(4-((1-(4-(2-((2-(2,6-Dioxopiperidin-3-yl)-1,3-dioxoisoindolin-4-yl)oxy)acetamido)butyl)-1H-1,2,3-triazol-4-yl)methoxy)phenyl)imidazo[1,2-a]pyridin-3-yl)amino)benzoic acid]",did not show TDP1 inhibitory potency within the range tested,–
"O=C(COc1cccc2c1C(=O)N(C1CCC(=O)NC1=O)C2=O)NCCCCn1cc(COc2ccc(-c3nc4cc(-c5ccccc5)ccn4c3Nc3ccc(C(=O)O)cc3)cc2)nn1 (stereo not shown) [Compound 5d, 4-((2-(4-((1-(4-(2-((2-(2,6-Dioxopiperidin-3-yl)-1,3-dioxoisoindolin-4-yl)oxy)acetamido)butyl)-1H-1,2,3-triazol-4-yl)methoxy)phenyl)-7-phenylimidazo[1,2-a]pyridin-3-yl)amino)benzoic acid]",did not show TDP1 inhibitory potency within the range tested,–
"Cc1ncsc1-c1ccc(CNC(=O)[C@@H]2C[C@@H](O)CN2C(=O)[C@@H](NC(=O)COCCOCCOCCOCCn2cc(COc3ccc(-c4nc5cc(-c6ccccc6)ccn5c4Nc4ccc(C(=O)O)cc4)cc3)nn2)C(C)(C)C)cc1 [Compound 5c, 4-((2-(4-((1-((S)-16-((2S,4R)-4-Hydroxy-2-((4-(4-methylthiazol-5-yl)benzyl)carbamoyl)pyrrolidine-1-carbonyl)-17,17-dimethyl-14-oxo-3,6,9,12-tetraoxa-15-azaoctadecyl)-1H-1,2,3-triazol-4-yl)methoxy)phenyl)-7-phenylimidazo[1,2-a]pyridin-3-yl)amino)benzoic acid]",failed to exhibit TDP1 inhibitory potency within the range tested,–
"O=C(COc1cccc2c1C(=O)N(C1CCC(=O)NC1=O)C2=O)NCCCCn1cc(-c2ccc(-c3nc4ccccn4c3Nc3ccc(C(=O)O)cc3)cc2)nn1 (stereo not shown) [Compound 5g, 4-((2-(4-(1-(4-(2-((2-(2,6-Dioxopiperidin-3-yl)-1,3-dioxoisoindolin-4-yl)oxy)acetamido)butyl)-1H-1,2,3-triazol-4-yl)phenyl)imidazo[1,2-a]pyridin-3-yl)amino)benzoic acid]",did not show TDP1 inhibitory potency within the range tested,–
"CN(Cc1cn(Cc2ccc(-c3nc4cc(-c5ccccc5)ccn4c3Nc3ccc(C(=O)O)cc3)cc2)nn1)c1cccc2c1C(=O)N(C1CCC(=O)NC1=O)C2=O (stereo not shown) [Compound 5i, 4-((2-(4-((4-(((2-(2,6-Dioxopiperidin-3-yl)-1,3-dioxoisoindolin-4-yl)(methyl)amino)methyl)-1H-1,2,3-triazol-1-yl)methyl)phenyl)-7-phenylimidazo[1,2-a]pyridin-3-yl)amino)benzoic acid]",–,TDP1 degradation compared with GAPDH (TDP1 in HCT116 cell line): unable to observe degradation effects
"O=C1CCC(N2C(=O)c3cccc(NCCc4cn(Cc5ccc(-c6nc7cc(-c8ccccc8)ccn7c6Nc6ccc(C(=O)O)cc6)cc5)nn4)c3C2=O)C(=O)N1 (stereo not shown) [Compound 5j, 4-((2-(4-((4-(2-((2-(2,6-Dioxopiperidin-3-yl)-1,3-dioxoisoindolin-4-yl)amino)ethyl)-1H-1,2,3-triazol-1-yl)methyl)phenyl)-7-phenylimidazo[1,2-a]pyridin-3-yl)amino)benzoic acid]",–,TDP1 selectivity (full-length TDP2): 1.4
